In ChEMBL document CHEMBL4732268, “Discovery of a Potent and Selective Covalent p300/CBP Inhibitor” (ACS Med Chem Lett, 2021):
Each block holds one compound with its values, some of them ahead of it.

Legend:
[1] = Inhibition of human p300-BHC domain (residues 1036-1822)/CBP-BHC domain (residues 1072-1859) expressed in Bac-to-Bac Baculovirus expression system assessed as inhibition of lysine residues acetylation in Histone H4 synthetic substrate preincubated for 30 mins followed by addition of substrate and acetyl coenzyme A and measured after 1 hr by TR-FRET assay
[2] = Inhibition of human p300/CBP in human PC-3 cells assessed as decrease in H3K27 acetylation measured after 3 hrs by Fluorescence based plate reader assay; format: cell-based; conditions: PC-3, 3 h
Method in brief: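 PC-3 cells were treated with compound for 3 h, and the reduction in H3K27 acetylation was measured.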

[3] = test system: LNCaP-Clone-FGC; experiment: Antiproliferative activity against AR-positive human LNCaP-Clone-FGC cells assessed as inhibition of cell proliferation measured after 5 days by luminiscent plate reader method; format: functional, cell-based; conditions: 120 h
Method in brief: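 LNCaP-FGC cells (androgen receptor-positive) were treated with compound for 5 days, then proliferation was read in a cell-growth assay. EC50 was derived from N = 2.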

[4] = test system: DU-145; experiment: Antiproliferative activity against human DU-145 cells assessed as inhibition of cell proliferation measured after 5 days by luminiscent plate reader method; format: functional, cell-based; conditions: DU-145, 120 h
Method in brief: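 DU-145 cells (androgen receptor-negative) were treated with compound for 5 days, then proliferation was read in a cell-growth assay. EC50 was derived from the dose response.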

[5] = Inhibition of human p300/CBP in human PC-3 cells assessed as decrease in H3K27 acetylation measured after 24 hrs by Fluorescence based plate reader assay; format: cell-based; conditions: PC-3, 24 h
[6] = Inhibition of human p300/CBP in human PC-3 cells assessed as decrease in H3K27 acetylation incubated for 24 hrs followed by compound washout and measured after 1 hr by Fluorescence based plate reader assay; format: cell-based
Method in brief: (§1)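 Washout assay. PC-3 cells were incubated with compound for 24 h, washed, and given fresh compound-free medium. Incubation then continued, and H3K27 acetylation was measured at set times from 1 to 48 h after washout. Inhibition is reported as EC50.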

[7] = Inhibition of human p300/CBP in human PC-3 cells assessed as decrease in H3K27 acetylation incubated for 24 hrs followed by compound washout and measured after 2 hr by Fluorescence based plate reader assay; format: cell-based; method in brief: as §1
[8] = Inhibition of human p300/CBP in human PC-3 cells assessed as decrease in H3K27 acetylation incubated for 24 hrs followed by compound washout and measured after 4 hr by Fluorescence based plate reader assay; format: cell-based; method in brief: as §1
[9] = Inhibition of human p300/CBP in human PC-3 cells assessed as decrease in H3K27 acetylation incubated for 24 hrs followed by compound washout and measured after 8 hr by Fluorescence based plate reader assay; format: cell-based; method in brief: as §1
[10] = Inhibition of human p300/CBP in human PC-3 cells assessed as decrease in H3K27 acetylation incubated for 24 hrs followed by compound washout and measured after 24 hr by Fluorescence based plate reader assay; format: cell-based; conditions: PC-3, 24 h; method in brief: as §1
[11] = Inhibition of human p300/CBP in human PC-3 cells assessed as decrease in H3K27 acetylation incubated for 24 hrs followed by compound washout and measured after 48 hr by Fluorescence based plate reader assay; format: cell-based; method in brief: as §1
[12] = Inhibition of human p300/CBP in human PC-3 cells assessed as decrease in H3K27 acetylation measured after 48 hrs by Fluorescence based plate reader assay; format: cell-based; conditions: PC-3, 48 h
[13] = species on record: Homo sapiens; experiment: Ratio of EC50 for human p300/CBP in human PC-3 cells incubated for 24 hrs and measured 1 hr post washout to EC50 for human p300/CBP in human PC-3 cells measured after 24 hrs; format: cell-based
[14] = species on record: Homo sapiens; experiment: Ratio of EC50 for human p300/CBP in human PC-3 cells incubated for 24 hrs and measured 2 hr post washout to EC50 for human p300/CBP in human PC-3 cells measured after 24 hrs; format: cell-based
[15] = species on record: Homo sapiens; experiment: Ratio of EC50 for human p300/CBP in human PC-3 cells incubated for 24 hrs and measured 4 hr post washout to EC50 for human p300/CBP in human PC-3 cells measured after 24 hrs; format: cell-based
[16] = species on record: Homo sapiens; experiment: Ratio of EC50 for human p300/CBP in human PC-3 cells incubated for 24 hrs and measured 8 hr post washout to EC50 for human p300/CBP in human PC-3 cells measured after 24 hrs; format: cell-based
[17] = species on record: Homo sapiens; experiment: Ratio of EC50 for human p300/CBP in human PC-3 cells incubated for 24 hrs and measured 24 hr post washout to EC50 for human p300/CBP in human PC-3 cells measured after 24 hrs; format: cell-based
[18] = species on record: Homo sapiens; experiment: Ratio of EC50 for human p300/CBP in human PC-3 cells incubated for 24 hrs and measured 48 hr post washout to EC50 for human p300/CBP in human PC-3 cells measured after 24 hrs; format: cell-based
[19] = species on record: Homo sapiens; experiment: Ratio of EC50 for human p300/CBP in human PC-3 cells measured after 48 hr to EC50 for human p300/CBP in human PC-3 cells measured after 24 hrs; format: cell-based

Compound: C=CC(=O)Nc1cccc(NC(=O)Nc2ccc3c(c2)CC[C@@]32OC(=O)N(CC(=O)N(Cc3ccc(F)cc3)[C@@H](C)C(F)(F)F)C2=O)c1
- IC50 [1]: 0.166 µM
- EC50 [2]: 0.037 µM
- EC50 [3]: 0.087 µM
- EC50 [4]: 1.37 µM
- EC50 [5]: 0.011 µM
- EC50 [6]: 0.015 µM
- EC50 [7]: 0.017 µM
- EC50 [8]: 0.024 µM
- EC50 [9]: 0.129 µM
- EC50 [10]: 0.544 µM
- EC50 [11]: 0.656 µM
- EC50 [12]: 0.021 µM
- Ratio [13]: 1.3
- Ratio [14]: 1.5
- Ratio [15]: 2.1
- Ratio [16]: 11.3
- Ratio [17]: 47.8
- Ratio [18]: 57.7
- Ratio [19]: 1.8

Compound: C=CS(=O)(=O)c1ccc(NC(=O)Nc2ccc3c(c2)CC[C@@]32OC(=O)N(CC(=O)N(Cc3ccc(F)cc3)[C@@H](C)C(F)(F)F)C2=O)cc1
- IC50 [1]: 4.27 µM

Compound: C=CS(=O)(=O)Nc1cccc(NC(=O)Nc2ccc3c(c2)CC[C@@]32OC(=O)N(CC(=O)N(Cc3ccc(F)cc3)[C@@H](C)C(F)(F)F)C2=O)c1
- IC50 [1]: 0.604 µM
- EC50 [2]: 1.23 µM

- EC50 [2]: 0.103 µM
- EC50 [3]: 0.35 µM
- EC50 [5]: 0.227 µM
- EC50 [6]: > 10 µM
- EC50 [7]: > 10 µM
- EC50 [8]: > 10 µM
- EC50 [9]: > 10 µM
- EC50 [10]: > 10 µM
- EC50 [11]: > 10 µM
- EC50 [12]: 0.253 µM
Compound: CNC(=O)Nc1ccc2c(c1)CC[C@@]21OC(=O)N(CC(=O)N(Cc2ccc(F)cc2)[C@@H](C)C(F)(F)F)C1=O [A-485]

Compound: C=CC(=O)Nc1ccc(NC(=O)Nc2ccc3c(c2)CC[C@@]32OC(=O)N(CC(=O)N(Cc3ccc(F)cc3)[C@@H](C)C(F)(F)F)C2=O)cc1
- IC50 [1]: 22.1 µM

Compound: C=CC(=O)N1CCCN(C(=O)Nc2ccc3c(c2)CC[C@@]32OC(=O)N(CC(=O)N(Cc3ccc(F)cc3)[C@@H](C)C(F)(F)F)C2=O)C1
- IC50 [1]: 2 µM

Compound: C=CC(=O)NCC(C)(C)CNC(=O)Nc1ccc2c(c1)CC[C@@]21OC(=O)N(CC(=O)N(Cc2ccc(F)cc2)[C@@H](C)C(F)(F)F)C1=O
- IC50 [1]: 0.185 µM
- EC50 [2]: 0.048 µM
- EC50 [3]: 0.177 µM

Compound: C=CS(=O)(=O)Nc1ccc(NC(=O)Nc2ccc3c(c2)CC[C@@]32OC(=O)N(CC(=O)N(Cc3ccc(F)cc3)[C@@H](C)C(F)(F)F)C2=O)cc1
- IC50 [1]: 3.02 µM
